Experimental findings from ChEMBL document CHEMBL1781919, “Synthesis and anticonvulsant properties of 1-(amino-N-arylmethanethio)-3-(1-substituted benzyl-2, 3-dioxoindolin-5-yl) urea derivatives” (Eur J Med Chem, 2011) are described below.

Activity calls are given as the source filed them. The calls are words filed in the database; no cut-off is given here.

Data set [1] concerns Mus musculus. As to the kind of experiment: Anticonvulsant activity in mouse assessed as protection against subcutaneous pentylenetetrazole-induced seizures at 300 mg/kg, ip after 0.5 hrs. Type of data set: functional, organism-based. Also on record: dose 300 mg/kg.
The test system of data set [2] is Mus musculus. Kind of data set: Anticonvulsant activity in mouse assessed as protection against maximal electroshock-induced seizures at 30 mg/kg, ip after 4 hrs. Type of data set: functional, organism-based. Also on record: dose 30 mg/kg. In short, it runs like this: (§1)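 Mouse Test 1: i.p. dosing at 0.01 mL/g. Sets of one, three and one animals receive 30, 100 and 300 mg/kg respectively, each tested at 0.5 h and 4.0 h. Score is N/F, the number of animals protected over the number tested. Screening performed by NINDS following the ADD program protocol.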

In data set [3] the test system is Mus musculus. Kind of data set: Anticonvulsant activity in mouse assessed as protection against subcutaneous pentylenetetrazole-induced seizures at 100 mg/kg, ip after 4 hrs. In kind it is functional, organism-based. Also on record: dose 100 mg/kg.
Data set [4] relates to Mus musculus. As to the kind of experiment: Anticonvulsant activity in mouse assessed as protection against subcutaneous pentylenetetrazole-induced seizures at 30 mg/kg, ip after 0.5 hrs. Also on record: dose 30 mg/kg. Type of data set: functional, organism-based.
Data set [5] concerns Mus musculus. As to the kind of experiment: Neurotoxicity in mouse assessed as minimum motor impairment at 100 mg/kg, ip after 0.5 hrs by rotarod test. Type of data set: toxicity, organism-based. Also on record: dose 100 mg/kg, route intraperitoneal. Particulars: in vivo. The procedure, abridged:
(§2)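 Rotorod test for minimal motor impairment in mice given 30, 100 or 300 mg/kg i.p. at 0.01 mL/g, using sets of one, three and one animals, at 0.5 h and 4.0 h. Animals are observed at each dose and time. Score is N/F, the number showing toxicity over the number tested.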

In data set [6] the test system is Mus musculus. Kind of data set: Anticonvulsant activity in mouse assessed as protection against subcutaneous pentylenetetrazole-induced seizures at 100 mg/kg, ip after 0.5 hrs. Type of data set: functional, organism-based. Also noted: dose 100 mg/kg.
Data set [7] deals with Mus musculus. Kind of data set: Neurotoxicity in mouse assessed as minimum motor impairment at 300 mg/kg, ip after 0.5 hrs by rotarod test. In kind it is toxicity, organism-based. Also noted: dose 300 mg/kg, route intraperitoneal. The following applies: in vivo. The procedure, abridged:
as §2

Data set [8] has as its system Mus musculus. As to the kind of experiment: Anticonvulsant activity in mouse assessed as protection against maximal electroshock-induced seizures at 300 mg/kg, ip after 4 hrs. Type of data set: functional, organism-based. Also noted: dose 300 mg/kg. The procedure, abridged:
as §1

Data set [9] relates to Mus musculus. As to the kind of experiment: Anticonvulsant activity in mouse assessed as protection against maximal electroshock-induced seizures at 100 mg/kg, ip after 4 hrs. Type of data set: functional, organism-based. Also noted: dose 100 mg/kg. The procedure, abridged:
as §1

The subject of data set [10] is Mus musculus. Kind of data set: Neurotoxicity in mouse assessed as minimum motor impairment at 300 mg/kg, ip after 4 hrs by rotarod test. Type of data set: toxicity, organism-based. Also noted: dose 300 mg/kg, route intraperitoneal. Particulars: in vivo. The procedure, abridged: as §2
In data set [11] the test system is Mus musculus. Kind of data set: Anticonvulsant activity in mouse assessed as protection against maximal electroshock-induced seizures at 300 mg/kg, ip after 0.5 hrs. Also on record: dose 300 mg/kg. In kind it is functional, organism-based. In short, it runs like this:
as §1

Data set [12] relates to Mus musculus. Kind of data set: Neurotoxicity in mouse assessed as minimum motor impairment at 30 mg/kg, ip after 0.5 hrs by rotarod test. Type of data set: toxicity, organism-based. Also noted: dose 30 mg/kg, route intraperitoneal. The following applies: in vivo. In short, it runs like this: as §2
Data set [13] has as its system Mus musculus. Kind of data set: Anticonvulsant activity in mouse assessed as protection against maximal electroshock-induced seizures at 30 mg/kg, ip after 0.5 hrs. Also noted: dose 30 mg/kg. In kind it is functional, organism-based. In short, it runs like this:
as §1

In data set [14] the test system is Mus musculus. Kind of data set: Anticonvulsant activity in mouse assessed as protection against maximal electroshock-induced seizures at 100 mg/kg, ip after 0.5 hrs. Also noted: dose 100 mg/kg. Type of data set: functional, organism-based. The procedure, abridged: as §1
A short description of data set [15]: Octanol-phosphate buffer partition coefficient, log P of the compound. In kind it is physicochemical. The procedure, abridged: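 Octanol and phosphate buffer partition run at room temperature (29 °C). After separation, the phases are membrane-filtered and drug in the aqueous phase is measured by UV. PC = (Ct − Ca)/Ca, where Ct is total drug concentration and Ca is aqueous-phase concentration.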

For data set [16], the system named is Mus musculus. As to the kind of experiment: Neurotoxicity in mouse assessed as minimum motor impairment at 100 mg/kg, ip after 4 hrs by rotarod test. Type of data set: toxicity, organism-based. The following applies: in vivo. Also noted: dose 100 mg/kg, route intraperitoneal. The procedure, abridged:
as §2

Data set [17] has as its system Mus musculus. Kind of data set: Anticonvulsant activity in mouse assessed as protection against subcutaneous pentylenetetrazole-induced seizures at 300 mg/kg, ip after 4 hrs. In kind it is functional, organism-based. Also noted: dose 300 mg/kg.
In data set [18] the test system is Mus musculus. As to the kind of experiment: Neurotoxicity in mouse assessed as minimum motor impairment at 30 mg/kg, ip after 4 hrs by rotarod test. Particulars: in vivo. Type of data set: toxicity, organism-based. Also on record: dose 30 mg/kg, route intraperitoneal. The procedure, abridged: as §2
Data set [19] deals with Mus musculus. Kind of data set: Anticonvulsant activity in mouse assessed as protection against subcutaneous pentylenetetrazole-induced seizures at 30 mg/kg, ip after 4 hrs. In kind it is functional, organism-based. Also on record: dose 30 mg/kg.

On to `COc1cccc(NC(=S)NC(=O)Nc2ccc3c(c2)C(=O)C(=O)N3Cc2ccccc2)c1`, for which the outcome in the data set with Mus musculus [1], in the data set on Mus musculus [2], with Mus musculus [3], with Mus musculus [4], in the data set on Mus musculus [6] and with Mus musculus [8] was inactive. For the same compound, the outcome in the data set on Mus musculus [9], in the data set with Mus musculus [11], in the data set on Mus musculus [13], in the data set with Mus musculus [14], in the data set on Mus musculus [17] and in the data set on Mus musculus [19] was inactive. In addition, the Activity entry with Mus musculus [5], with Mus musculus [7], in the data set with Mus musculus [10], with Mus musculus [12], in the data set on Mus musculus [16] and with Mus musculus [18] was “Non-toxic” each time. In data set [15], the logP amounted to 2.4.
For the compound `O=C(NC(=S)Nc1ccccc1Cl)Nc1ccc2c(c1)C(=O)C(=O)N2Cc1ccccc1`, the outcome in the data set on Mus musculus [1], in the data set with Mus musculus [2], with Mus musculus [3], in the data set with Mus musculus [4], in the data set with Mus musculus [6] and in the data set on Mus musculus [8] was inactive. Also, the result with Mus musculus [9], in the data set on Mus musculus [11], in the data set with Mus musculus [13], with Mus musculus [14], in the data set with Mus musculus [17] and in the data set on Mus musculus [19] was inactive. Besides, the Activity result in the data set on Mus musculus [5], with Mus musculus [7], with Mus musculus [10], in the data set on Mus musculus [12], in the data set with Mus musculus [16] and in the data set with Mus musculus [18] was “Non-toxic” each time. The logP in data set [15] was 3.01.
Turning to `Cc1ccccc1NC(=S)NC(=O)Nc1ccc2c(c1)C(=O)C(=O)N2Cc1ccccc1Cl`, the result in the data set with Mus musculus [1], in the data set with Mus musculus [2], in the data set on Mus musculus [3], with Mus musculus [4], in the data set on Mus musculus [6] and in the data set on Mus musculus [9] was inactive. Further, the outcome with Mus musculus [11], with Mus musculus [13], in the data set on Mus musculus [14] and in the data set with Mus musculus [19] was inactive. The Activity entry in the data set on Mus musculus [5], in the data set on Mus musculus [7], in the data set on Mus musculus [10], with Mus musculus [12], with Mus musculus [16] and in the data set on Mus musculus [18] was “Non-toxic” throughout. Besides, the result in the data set on Mus musculus [8] and in the data set with Mus musculus [17] was Active. The compound also yielded a logP in [15] of 3.7.
`Cc1cccc(NC(=S)NC(=O)Nc2ccc3c(c2)C(=O)C(=O)N3Cc2ccccc2)c1`: the result with Mus musculus [1], with Mus musculus [2], in the data set on Mus musculus [3], in the data set with Mus musculus [4], in the data set on Mus musculus [6] and in the data set on Mus musculus [8] was inactive. Moreover, the result in the data set with Mus musculus [9], with Mus musculus [11], in the data set with Mus musculus [13], in the data set with Mus musculus [14], with Mus musculus [17] and in the data set on Mus musculus [19] was inactive. In addition, the Activity entry in the data set with Mus musculus [5], in the data set on Mus musculus [7], in the data set with Mus musculus [10], with Mus musculus [12], in the data set on Mus musculus [16] and in the data set on Mus musculus [18] was “Non-toxic” each time. The same compound returned a logP in [15] of 2.92.
For `Cc1cccc(NC(=S)NC(=O)Nc2ccc3c(c2)C(=O)C(=O)N3Cc2ccccc2Cl)c1`, the outcome with Mus musculus [1], in the data set on Mus musculus [2], in the data set with Mus musculus [3], with Mus musculus [4], in the data set with Mus musculus [6] and in the data set with Mus musculus [9] was inactive. Further, the result in the data set with Mus musculus [11], in the data set with Mus musculus [13], in the data set with Mus musculus [14] and in the data set on Mus musculus [19] was inactive. The Activity entry in the data set on Mus musculus [5], in the data set on Mus musculus [7], in the data set on Mus musculus [10], in the data set on Mus musculus [12], with Mus musculus [16] and in the data set on Mus musculus [18] was “Non-toxic” in each case. Besides, the outcome in the data set on Mus musculus [8] and with Mus musculus [17] was Active. This compound also returned a logP in [15] of 3.72.
Regarding `Cc1ccccc1NC(=S)NC(=O)Nc1ccc2c(c1)C(=O)C(=O)N2Cc1ccccc1`, the result in the data set on Mus musculus [1], in the data set with Mus musculus [2], in the data set on Mus musculus [3], in the data set on Mus musculus [4], in the data set with Mus musculus [6] and in the data set on Mus musculus [8] was inactive. Further, the outcome with Mus musculus [9], in the data set on Mus musculus [11], with Mus musculus [13], in the data set with Mus musculus [14], with Mus musculus [17] and in the data set on Mus musculus [19] was inactive. Also, the Activity result in the data set on Mus musculus [5], with Mus musculus [7], in the data set with Mus musculus [10], in the data set with Mus musculus [12], in the data set with Mus musculus [16] and in the data set with Mus musculus [18] was “Non-toxic” in each case. The compound further had a logP in [15] of 2.98.
Regarding `O=C(NC(=S)Nc1ccccc1Cl)Nc1ccc2c(c1)C(=O)C(=O)N2Cc1ccccc1Cl`, the result in the data set with Mus musculus [1], in the data set with Mus musculus [2], with Mus musculus [3], in the data set on Mus musculus [4], in the data set on Mus musculus [6] and in the data set on Mus musculus [8] was inactive. Besides, the result with Mus musculus [9], in the data set with Mus musculus [11], in the data set with Mus musculus [13], in the data set with Mus musculus [14], with Mus musculus [17] and in the data set on Mus musculus [19] was inactive. Moreover, the Activity result in the data set with Mus musculus [5], in the data set with Mus musculus [7], in the data set on Mus musculus [10], with Mus musculus [12], with Mus musculus [16] and in the data set on Mus musculus [18] was “Non-toxic” throughout. In data set [15], this compound came in with a logP of 3.98.
Turning to `COc1ccc(NC(=S)NC(=O)Nc2ccc3c(c2)C(=O)C(=O)N3Cc2ccccc2Cl)cc1`, the result in the data set on Mus musculus [1], with Mus musculus [2], in the data set on Mus musculus [3], in the data set on Mus musculus [4], in the data set on Mus musculus [6] and with Mus musculus [8] was inactive. Moreover, the outcome in the data set on Mus musculus [9], with Mus musculus [11], in the data set on Mus musculus [13], in the data set on Mus musculus [14], with Mus musculus [17] and with Mus musculus [19] was inactive. The Activity entry in the data set with Mus musculus [5], in the data set with Mus musculus [7], in the data set with Mus musculus [10], in the data set on Mus musculus [12], in the data set with Mus musculus [16] and in the data set on Mus musculus [18] was “Non-toxic” throughout. In data set [15], this compound came in with a logP of 3.24.
